Results reported in ChEMBL document CHEMBL4765342, “Substituted benzothiophene and benzofuran derivatives as a novel class of bone morphogenetic Protein-2 upregulators: Synthesis, anti-osteoporosis efficacies in ovariectomized rats and a zebrafish model, and ADME properties” (Eur J Med Chem, 2020).
Activity calls are given as the source filed them. No cut-off for these calls is given here.

Key:
[1] = target: Runt-related transcription factor 2 (Mus musculus) (UniProt Q08775); experiment: Upregulation of Runx2 transcriptional activity in mouse MC3T3-E1 cells transfected with p6OSE2-luc at 10 uM incubated for 48 hrs by firefly luciferase reporter gene assay relative to control; type: cell-based; conditions: filed as activator
How it was run: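 MC3T3-E1 cells reverse-transfected in suspension with p6OSE2-luc (Runx2-responsive reporter), 100 ng DNA per well, 10^5 cells/ml in α-MEM with 10% FBS, 37 °C in CO2. After 24 h the medium was replaced with complete medium containing compound, with lovastatin as positive control. Firefly luciferase read after a further 48 h as relative luminescence units. Significance by Dunnett's test.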

MC3T3-E1 = experiment: Cytotoxicity against mouse MC3T3-E1 cells at 100 uM; type: cell-based; conditions: mc3t3-e1, 100 µM
Rattus norvegicus [2] = experiment: Antiosteoporotic activity in Sprague-Dawley rat model of OVX-induced bone loss assessed as increase in trabecular bone mineral density at 5 mg/kg, ig administered for 3 months with 1 day break after 6 consecutive days administration; type: functional, organism-based
How it was run: (§1)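 Female SD rats given bilateral ovariectomy (sham: fat tissue removed instead), adapted 1 week beforehand; dosing began on postoperative day 10, n = 10 per group. Test drugs as 3 mg/mL suspension by gavage; raloxifene hydrochloride at 0.5 mg/mL. Controls got water. Tetracycline 30 mg/kg ip 16 and 3 days before euthanasia. Tibia stained sections give trabecular morphology and TBV%. BMD of L4-6 measured by densitometry under pentobarbital 45 mg/kg anaesthesia. Reported as mean ± SD.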

Rattus norvegicus [3] = experiment: Antiosteoporotic activity in Sprague-Dawley rat model of OVX-induced bone loss assessed as narrowed gap between trabeculae at 5 mg/kg, ig administered for 3 months with 1 day break after 6 consecutive days administration; type: functional, organism-based; how it was run: as §1
Rattus norvegicus [4] = experiment: Antiosteoporotic activity in Sprague-Dawley rat model of OVX-induced bone loss assessed as increase in trabecular bone volume at 5 mg/kg, ig administered for 3 months with 1 day break after 6 consecutive days administration; type: functional, organism-based; how it was run: as §1
Rattus norvegicus [5] = experiment: Antiosteoporotic activity in Sprague-Dawley rat model of OVX-induced bone loss assessed as increase in thickness of trabeculae at 5 mg/kg, ig administered for 3 months with 1 day break after 6 consecutive days administration; type: functional, organism-based; how it was run: as §1
Rattus norvegicus [6] = experiment: Antiosteoporotic activity in Sprague-Dawley rat model of OVX-induced bone loss assessed as increase in number of trabeculae at 5 mg/kg, ig administered for 3 months with 1 day break after 6 consecutive days administration; type: functional, organism-based; how it was run: as §1

Chain of Runt-related transcription factor 2 (Mus musculus) (Q08775 whole entry): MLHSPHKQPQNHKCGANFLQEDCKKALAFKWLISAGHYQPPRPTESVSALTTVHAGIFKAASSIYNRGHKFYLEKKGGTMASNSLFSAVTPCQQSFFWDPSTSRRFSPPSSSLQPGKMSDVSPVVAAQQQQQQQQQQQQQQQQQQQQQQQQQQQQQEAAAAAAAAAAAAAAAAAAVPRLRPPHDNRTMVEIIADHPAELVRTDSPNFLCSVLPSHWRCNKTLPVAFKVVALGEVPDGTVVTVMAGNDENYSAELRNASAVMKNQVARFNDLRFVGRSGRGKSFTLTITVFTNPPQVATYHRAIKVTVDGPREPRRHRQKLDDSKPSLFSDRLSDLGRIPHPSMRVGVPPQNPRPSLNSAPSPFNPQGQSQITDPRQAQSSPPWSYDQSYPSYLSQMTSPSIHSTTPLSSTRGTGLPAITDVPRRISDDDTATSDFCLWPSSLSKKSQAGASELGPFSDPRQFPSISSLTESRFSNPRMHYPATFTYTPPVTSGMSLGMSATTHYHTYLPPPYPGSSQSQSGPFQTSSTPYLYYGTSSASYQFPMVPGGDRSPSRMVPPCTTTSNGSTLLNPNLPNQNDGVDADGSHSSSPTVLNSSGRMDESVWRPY

| Structure (SMILES) | Activity [1] | Activity (MC3T3-E1) | Activity (Rattus norvegicus [2]) | Activity (Rattus norvegicus [3]) | Activity (Rattus norvegicus [4]) | Activity (Rattus norvegicus [5]) | Activity (Rattus norvegicus [6]) |
| --- | --- | --- | --- | --- | --- | --- | --- |
| CC[C@H](C)C(=O)O[C@H]1C[C@@H](C)C=C2C=C[C@H](C)[C@H](CC[C@@H]3C[C@@H](O)CC(=O)O3)[C@H]21 [LOVASTATIN] | 256% | Toxic |  |  |  |  |  |
| O=C(c1ccc(OCCN2CCCCC2)cc1)c1c(-c2ccc(O)cc2)sc2cc(O)ccc12 |  |  | Active | Active | Active | Active | Active |
